A selection: hits, their analogues and other compounds. The true share with any hit is near 1.8%.
NPY1 pot ag: NPY-Y1 receptor potentiators or agonists, primary screen, cell-based; Neuropeptide Y receptor type 1 (Homo sapiens), P25929; NPY-Y1 expressing cells, potentiator/agonist activation; activation, % at 3.6 µM; hit rate 0.37% among 220,000; AID 1304, 2008; in the data active = activation above about 33%, passing the limit was not always enough;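 note: cells stimulated with NPY at EC10 then isoproterenol at EC100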
NPY Y2 blocker: NPY-Y2 receptor antagonists, primary screen, cell-based | NPY-Y2 expressing cells, antagonist mode | inhibition, % at 2.7 µM | hit rate 0.99% among 140,000
Target sequence (P49146 whole entry, looked up): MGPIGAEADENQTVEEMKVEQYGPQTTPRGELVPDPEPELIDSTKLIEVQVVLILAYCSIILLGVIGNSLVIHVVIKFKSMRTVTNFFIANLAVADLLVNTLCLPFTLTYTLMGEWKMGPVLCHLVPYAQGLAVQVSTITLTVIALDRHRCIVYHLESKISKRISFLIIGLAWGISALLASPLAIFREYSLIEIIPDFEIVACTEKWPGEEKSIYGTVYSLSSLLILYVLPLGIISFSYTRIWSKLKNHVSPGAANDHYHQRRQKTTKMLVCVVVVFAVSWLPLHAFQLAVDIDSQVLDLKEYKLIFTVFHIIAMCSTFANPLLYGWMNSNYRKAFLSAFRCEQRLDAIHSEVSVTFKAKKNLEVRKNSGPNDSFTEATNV
NPY-Y2 PAM-ag: NPY-Y2 potentiators or agonists, primary screen, cell-based | activation, % at 3.6 µM | Neuropeptide Y receptor type 2 (Homo sapiens), P49146 | cells expressing NPY-Y2, potentiator/agonist read-out | hit rate 0.45% among 220,000 | AID 1359, 2008; in the data active = activation above about 27%;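 note: cells stimulated with NPY near EC25 plus isoproterenol at EC100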
NPY-Y1 antag: NPY-Y1 receptor antagonists, primary screen, cell-based | inhibition, % at 3.6 µM | AID 1040, 2008 | hit rate 1% among 200,000 | Neuropeptide Y receptor type 1 (Homo sapiens), P25929 | HEK293-CNG Y1 cells, membrane potential fluorescence; NPY at EC95, then isoproterenol;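 active = inhibition above the campaign mean inhibition of all tested compounds plus 3 SD, cut at about 20% in these data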
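Material: HEK293 Y1/CNG channel cell line | Also added: NPY (25 nM), isoproterenol (1 µM), Ro 20-1724 (25 µM) | Compound: One concentration, 3.6 µM, in 0.4% DMSO | Schedule: 3 h dye uptake, 1 h room-temperature compound, 45 min post-isoproterenol | Signal: Membrane-potential fluorescent dye readout | Read-out: % inhibition of NPY effect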
NPY1 antag conf: NPY-Y1 receptor antagonists, retest of hits, confirmation, HEK293-CNG cells, membrane potential fluorescence, triplicate. shares compounds with NPY-Y1 antag. cAMP; NPY challenge against isoproterenol-raised cAMP. inhibition, % at 3.6 µM. hit rate 21% among 1,200; in the data active = inhibition above about 20%
NPY-Y2 antag ct: NPY-Y2 receptor antagonists, selectivity check, confirmation, counter-screen for NPY-Y1 antagonist project, HEK293-CNG cells, membrane potential fluorescence, triplicate; shares compounds with NPY-Y1 antag; antagonism; cells given NPY, then isoproterenol; inhibition, % at 3.6 µM; hit rate 28% among 1,200; AID 1255, 2008
Hits are given with their value; – = inactive; · = no result shown. Cut-off read from the data, not from the text of the source, unless noted: active = inhibition above about 17%; inactive = the rest.

SMILES	NPY1 pot ag	NPY Y2 blocker	NPY-Y2 PAM-ag	NPY-Y1 antag	NPY1 antag conf	NPY-Y2 antag ct
COc1cccc(-c2nc(=S)c3c(n2Cc2ccco2)CCCC3)c1	–	–	–	–	·	·
NS(=O)(=O)c1cccc(NC(=O)COC(=O)CN2C(=O)C3CC=CCC3C2=O)c1 (stereo not given)	–	·	–	–	·	·
Oc1oc(C=Nc2ccc(F)cc2F)c2ccccc12	–	·	–	–	·	·
Cc1cc(S(=O)(=O)N2CCN(c3c(C)cccc3C)CC2)ccc1F	–	–	–	21	–	–
Cc1nn(-c2ccccc2)c(C)c1/C=N/NC(=O)c1ccccc1NS(=O)(=O)c1cccs1	–	–	–	–	·	·
Cc1ccc(NS(=O)(=O)c2cc3c4c(cccc4c2)C(=O)NC3=O)cc1C	–	·	–	·	·	·
O=C(Cn1cnc2c(nnn2-c2cccc(Cl)c2)c1=O)NCc1ccccc1	–	·	–	–	·	·
COc1cccc(CNn2cnnc2)c1OCc1ccc(F)cc1	–	–	–	–	·	·
Cc1ccc(-n2nc(C)c3onc(C)c3c2=O)cc1	–	·	–	·	·	·
CC1CC(C)(C)NC(=S)N1CCC(=O)NCc1ccc(Cl)cc1 (stereo not given)	–	·	–	–	·	·
CCNC(=O)CSc1nnc(-c2ccccc2)n1-c1ccc(OCC)cc1	–	–	–	–	·	·
COn1c(SCc2ccc(Cl)cc2)nc2ccccc2c1=O	–	–	–	38	27	21
Cc1ccc2cc3cc(C(=O)NCCCN4CCc5ccccc5C4)oc3nc2c1	–	–	–	21	–	–
COc1ccc(C)cc1S(=O)(=O)N(C)CC(=O)N1CCN(c2ccccc2)CC1	–	·	–	–	·	·
Cc1ccc(-c2nnc(N3CCC(C)CC3)c3ccccc23)cc1	–	·	–	29	–	–
CCCC(c1nnnn1C(C)(C)C)N1CCN(Cc2ccccc2OC)CC1 (stereo not given)	–	·	–	22	–	–
COc1cccc(C2(CSc3nnc(-c4cc(OC)c(OC)c(OC)c4)o3)OCCO2)c1	–	–	–	–	·	·
CCC(C)NC(=O)CSc1nc2c(sc3ccccc32)c(=O)n1CCCN1CCOCC1 (stereo not given)	–	–	–	–	·	·
COC(/C=C/Nc1ccc(OC)cc1)=C(C#N)C#N	–	–	–	39.7	–	–
CC(O)CNCc1ccc(Cl)cc1Cl (stereo not given)	–	·	–	–	·	·
CCOC(=O)c1ccc(Nc2ncnc3ccc(C)cc23)cc1	–	–	–	45	–	–
COC(=O)Nc1ccc(S(=O)(=O)Nc2ccc(C)cc2)cc1	–	–	–	–	·	·
CC(C)Cn1cc(C(=O)N2CCC(C)CC2)c2c3ccccc3n(C)c2c1=O	–	·	–	23.0	–	–
CCOC(=O)c1ccccc1NC(=O)c1ccccc1SC	–	–	–	24	–	–
Cc1oc(-c2cccc(Cl)c2)nc1CN1CCC(C(=O)NCc2ccco2)CC1	–	–	–	–	·	·
SMILES	NPY1 pot ag	NPY Y2 blocker	NPY-Y2 PAM-ag	NPY-Y1 antag	NPY1 antag conf	NPY-Y2 antag ct
Cc1ccc(SCC(=O)N=C2NC(=O)CS2)cc1	–	·	–	23	–	–
Cc1cc2occ(CC(=O)OCC(=O)Nc3sc4c(c3C#N)CCC(C)C4)c2cc1C (stereo not given)	–	–	–	–	·	·
O=C(OCc1nnc(-c2ccccc2)o1)c1ccc(Cl)cc1	–	·	–	–	·	·
COc1ccc(C(=O)C2CCCN(Cc3cccn3-c3nccs3)C2)cc1OC (stereo not given)	–	·	–	·	·	·
O=C(Cn1ccc([N+](=O)[O-])n1)Nc1ccccn1	–	·	–	–	·	·
COC(=O)c1cc(NC(=S)N2CCN(C(=O)C3CCCO3)CC2)cc(C(=O)OC)c1 (stereo not given)	–	·	–	–	·	·
CN(C)c1ccnc(Oc2ccccc2)c1C#N	–	–	–	–	·	·
CCOc1ncccc1C(=O)N1CCN(c2cc(Cl)ccc2C)CC1	–	·	–	–	·	·
CC(C)Cn1cc(C(=O)NCc2cccs2)c2c3ccccc3n(C)c2c1=O	–	–	–	21.0	–	–
CC1CCN(CCCn2c(SCC(=O)Nc3ccccc3Cl)nc3ccccc3c2=O)CC1	–	·	–	31.3	24.7	23.8
CCCCC(CCC(=O)Nc1ccccc1C(=O)OCC)C(=O)O (stereo not given)	–	–	–	23.1	–	–
CN(Cc1ccccc1)S(=O)(=O)c1ccccc1[N+](=O)[O-]	–	·	–	–	·	·
CCCCNC(=O)c1onc(CSc2cc(C)cc(C)c2)c1C(=O)O	–	–	–	–	·	·
Cc1ccc(OCC(=O)N/N=C/C=C/c2ccco2)cc1C	–	–	–	–	·	·
Cn1c(Oc2ccccc2NCc2cccc(Br)c2)cc(=O)n(C)c1=O	–	–	–	25.3	–	–
CCN(CC)S(=O)(=O)c1cccc(-c2nnc(SCCOc3ccccc3)o2)c1	–	–	–	24	–	–
CCOC(=O)c1cc(-c2cccs2)nc2c1c(C)nn2-c1ccccn1	–	·	–	62	47	22
O=C(O)CCSc1ccc2ccccc2n1	–	–	–	–	·	·
COc1ccc(N2CCN(C(c3cccc(OC)c3OC)c3nnnn3C3CCCC3)CC2)cc1 (stereo not given)	–	–	–	23	22	–
CCOC(=O)C1=C(C)NC2=C(C(=O)CCC2)C1c1cc(OC)ccc1OC (stereo not given)	–	–	–	–	·	·
COc1ccc(OC)c(C(c2nnnn2C2CCCC2)N2CCN(c3ccccc3F)CC2)c1 (stereo not given)	–	–	–	22	–	–
O=C1C2CC=C(Cl)CC2C(=O)N1CC1OCCc2ccccc21 (stereo not given)	–	–	–	–	·	·
CC(C)CC(c1nnnn1C1CCCC1)N1CCN(c2ccccc2F)CC1 (stereo not given)	–	–	–	27	24	–
Cn1c(-c2ccc(C=O)s2)nc2c3ccccc3c3ccccc3c21	–	–	–	–	·	·
COCCn1c(=N)c(C(=O)NCc2ccco2)cc2c(=O)n3ccccc3nc21	–	–	–	–	·	·
Cc1cccn2c(CN[C@@H]3CCCC[C@H]3c3ccccc3)c(C(=O)N3CCOCC3)nc12	–	·	–	26.5	–	–
CCC(Sc1ncnc2sc(C)c(C)c12)C(=O)OC (stereo not given)	–	–	–	26	–	–
CCCCCc1n[nH]c2c1CCCC2	–	·	–	·	·	·
CCOc1cccc2sc(N(CCN(CC)CC)C(=O)c3ccc(S(=O)(=O)N4CCCCC4)cc3)nc12	–	·	–	26	–	–
O=C(O)CCC(=O)NNc1ccccc1[N+](=O)[O-]	–	–	–	–	·	·

Assay outcomes: PubChem BioAssay, The Scripps Research Institute Molecular Screening Center
